# Source: ChEMBL document CHEMBL1138253, “Cytotoxic and apoptotic activities of novel amino analogues of boswellic acids” (2007)
# Assays:
# Assay type in all cases: functional
# [1] = Cytotoxicity against human 502713 cells at 10 uM after 48 hrs; conditions: Homo sapiens, 502713, 48 h
# How it was run: (§1)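 SRB growth assay. DMSO stock (1 × 10^-2 M) diluted in RPMI-1640 (2 mM glutamine, pH 7.4, 10% FCS, antibiotics). Trypsinized subconfluent cells with >97% viability (trypan blue) seeded at 10^5 cells/ml and grown 24 h, then exposed to compound 48 h at 37 °C, 5% CO2. Fixed with TCA at 4 °C for 1 h, stained with 0.4% SRB, solubilized in 0.01 M Tris pH 10.4, OD read at 540 nm. Run in triplicate; mean of three experiments.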
# DU-145 = experiment: Cytotoxicity against human DU145 cells at 10 uM after 48 hrs; conditions: DU-145, 48 h; how it was run: as §1
# MCF7 = experiment: Cytotoxicity against human MCF7 cells at 10 uM after 48 hrs; conditions: MCF7, 48 h; how it was run: as §1
# SW-620 = experiment: Cytotoxicity against human SW620 cells at 10 uM after 48 hrs; conditions: SW-620, 48 h; how it was run: as §1
# HT-29 = experiment: Cytotoxicity against human HT29 cells at 10 uM after 48 hrs; conditions: HT-29, 48 h; how it was run: as §1
SMILES,inhibition at 10 µM [1] [%],inhibition at 10 µM (DU-145) [%],inhibition at 10 µM (MCF7) [%],inhibition at 10 µM (SW-620) [%],inhibition at 10 µM (HT-29) [%]
C[C@H]1[C@H](C)CC[C@]2(C)CC[C@]3(C)C(=CC(=O)[C@@H]4[C@@]5(C)CC[C@@H](O)[C@](C)(C(=O)O)[C@@H]5CC[C@]43C)[C@H]12 [11-KETO BOSWELLIC ACID],0,0,0,7,7
CCC(=O)N[C@]1(C)[C@@H]2CC[C@]3(C)[C@H](C(=O)C=C4[C@@H]5[C@@H](C)[C@H](C)CC[C@]5(C)CC[C@]43C)[C@@]2(C)CC[C@H]1OC(=O)CC,24,0,4,0,0
COC(=O)[C@@]1(C)[C@H](O)CC[C@@]2(C)[C@H]1CC[C@]1(C)[C@@H]2CC=C2[C@@H]3[C@@H](C)[C@H](C)CC[C@]3(C)CC[C@]21C,23,13,1,0,0
CC(=O)O[C@H]1CC[C@@]2(C)[C@@H](CC[C@]3(C)[C@@H]2C(=O)C=C2[C@@H]4[C@@H](C)[C@H](C)CC[C@]4(C)CC[C@]23C)[C@@]1(C)N=C=O,0,0,9,20,5
COC(=O)[C@]1(C)[C@@H]2CC[C@]3(C)[C@H](C(=O)C=C4[C@@H]5[C@@H](C)[C@H](C)CC[C@]5(C)CC[C@]43C)[C@@]2(C)CC[C@@H]1O,10,0,0,11,3
CC(=O)O[C@H]1C(=O)[C@@]2(C)[C@H]([C@H](OC(=O)c3ccccc3)[C@]3(O)C[C@H](OC(=O)[C@H](O)[C@@H](NC(=O)c4ccccc4)c4ccccc4)C(C)=C1C3(C)C)[C@]1(OC(C)=O)CO[C@@H]1C[C@@H]2O [PACLITAXEL],26,53,46,41,76
CC(=O)O[C@H]1CC[C@@]2(C)[C@@H](CC[C@]3(C)[C@@H]2C(=O)C=C2[C@@H]4[C@@H](C)[C@H](C)CC[C@]4(C)CC[C@]23C)[C@@]1(C)C(=O)O,23,0,21,0,19
C[C@H]1[C@H](C)CC[C@]2(C)CC[C@]3(C)C(=CC[C@@H]4[C@@]5(C)CC[C@@H](O)[C@](C)(C(=O)O)[C@@H]5CC[C@]43C)[C@H]12 [BOSWELLIC ACID],24,0,18,2,15
CC(=O)N[C@@]1(C)[C@@H](OC(C)=O)CC[C@@]2(C)[C@H]1CC[C@]1(C)[C@@H]2CC=C2[C@@H]3[C@@H](C)[C@H](C)CC[C@]3(C)CC[C@]21C,0,6,2,43,27
COC(=O)[C@@]1(C)[C@H](O)CC[C@@]2(C)[C@H]1CC[C@]1(C)[C@@H]2C(=O)C=C2[C@@H]3[C@@H](C)[C@H](C)CC[C@]3(C)CC[C@]21C,19,12,0,1,0
C[C@H]1[C@H](C)CC[C@]2(C)CC[C@]3(C)C(=CC(=O)[C@@H]4[C@@]5(C)CC[C@H](O)[C@](C)(C(=O)O)[C@@H]5CC[C@]43C)[C@H]12,27,3,16,1,0
CC(=O)N[C@]1(C)[C@@H]2CC[C@]3(C)[C@H](C(=O)C=C4[C@@H]5[C@@H](C)[C@H](C)CC[C@]5(C)CC[C@]43C)[C@@]2(C)CC[C@H]1OC(C)=O,20,9,62,0,0
CC(=O)O[C@H]1CC[C@@]2(C)[C@@H](CC[C@]3(C)[C@@H]2CC=C2[C@@H]4[C@@H](C)[C@H](C)CC[C@]4(C)CC[C@]23C)[C@@]1(C)N=C=O,3,18,50,6,2
CC(=O)O[C@@H]1CC[C@@]2(C)[C@@H](CC[C@]3(C)[C@@H]2CC=C2[C@@H]4[C@@H](C)[C@H](C)CC[C@]4(C)CC[C@]23C)[C@@]1(C)N=C=O,0,0,30,0,22
CC(=O)O[C@@H]1CC[C@@]2(C)[C@@H](CC[C@]3(C)[C@@H]2C(=O)C=C2[C@@H]4[C@@H](C)[C@H](C)CC[C@]4(C)CC[C@]23C)[C@@]1(C)C(=O)O [AKBA],8,10,12,2,24
CCCC(=O)N[C@]1(C)[C@@H]2CC[C@]3(C)[C@H](C(=O)C=C4[C@@H]5[C@@H](C)[C@H](C)CC[C@]5(C)CC[C@]43C)[C@@]2(C)CC[C@H]1OC(=O)CCC,12,0,0,0,0
CC(=O)O[C@H]1CC[C@@]2(C)[C@@H](CC[C@]3(C)[C@@H]2CC=C2[C@@H]4[C@@H](C)[C@H](C)CC[C@]4(C)CC[C@]23C)[C@@]1(C)C(=O)O,12,0,15,20,17
CCC(=O)N[C@@]1(C)[C@@H](OC(=O)CC)CC[C@@]2(C)[C@H]1CC[C@]1(C)[C@@H]2CC=C2[C@@H]3[C@@H](C)[C@H](C)CC[C@]3(C)CC[C@]21C,0,11,0,13,24
COC(=O)[C@@]1(C)C(=O)CC[C@]2(C)[C@H]3CC=C4[C@@H]5[C@@H](C)[C@H](C)CC[C@]5(C)CC[C@@]4(C)[C@]3(C)CC[C@@H]12,27,12,0,3,12
CCCC(=O)N[C@@]1(C)[C@@H](OC(=O)CCC)CC[C@@]2(C)[C@H]1CC[C@]1(C)[C@@H]2CC=C2[C@@H]3[C@@H](C)[C@H](C)CC[C@]3(C)CC[C@]21C,14,0,0,21,0
COC(=O)[C@]1(C)[C@@H]2CC[C@]3(C)[C@H](CC=C4[C@@H]5[C@@H](C)[C@H](C)CC[C@]5(C)CC[C@]43C)[C@@]2(C)CC[C@@H]1O,9,0,0,12,0
CCCC(=O)N[C@]1(C)[C@@H]2CC[C@]3(C)[C@H](CC=C4[C@@H]5[C@@H](C)[C@H](C)CC[C@]5(C)CC[C@]43C)[C@@]2(C)CC[C@H]1OC(=O)CCC,7,0,0,0,0
COC(=O)[C@@]1(C)C(=O)CC[C@]2(C)[C@H]3C(=O)C=C4[C@@H]5[C@@H](C)[C@H](C)CC[C@]5(C)CC[C@@]4(C)[C@]3(C)CC[C@@H]12,20,13,3,2,5
CC(=O)O[C@@H]1CC[C@@]2(C)[C@@H](CC[C@]3(C)[C@@H]2C(=O)C=C2[C@@H]4[C@@H](C)[C@H](C)CC[C@]4(C)CC[C@]23C)[C@@]1(C)N=C=O,2,0,10,0,0
CC(=O)O[C@@H]1CC[C@@]2(C)[C@@H](CC[C@]3(C)[C@@H]2CC=C2[C@@H]4[C@@H](C)[C@H](C)CC[C@]4(C)CC[C@]23C)[C@@]1(C)C(=O)O,20,0,0,5,36
CC(=O)N[C@]1(C)[C@@H]2CC[C@]3(C)[C@H](CC=C4[C@@H]5[C@@H](C)[C@H](C)CC[C@]5(C)CC[C@]43C)[C@@]2(C)CC[C@H]1OC(C)=O,7,8,57,0,0
C[C@H]1[C@H](C)CC[C@]2(C)CC[C@]3(C)C(=CC[C@@H]4[C@@]5(C)CC[C@H](O)[C@](C)(C(=O)O)[C@@H]5CC[C@]43C)[C@H]12,18,1,18,15,11
CO[C@@]12[C@H](COC(N)=O)C3=C(C(=O)C(C)=C(N)C3=O)N1C[C@@H]1N[C@@H]12 [MITOMYCIN],84,56,78,67,63
